Source: ChEMBL document CHEMBL4665766, “Synthesis and in vitro evaluation of vanillin derivatives as multi-target therapeutics for the treatment of Alzheimer's disease” (Bioorg Med Chem Lett, 2020)
Activity calls are given as the source filed them. No cut-off for these calls is given here.

Tests used:
Acetylcholinesterase = Acetylcholinesterase (Electrophorus electricus, UniProt O42275); experiment: (§1) Inhibition of electric eel AChE by Ellman's method
How it was run: (§2)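 Electrophorus electricus AChE stock at 22 U/mL in 20 mM Tris HCl (pH 7.5), diluted 1/100 before use. Compound dilution series in methanol (≤1% DMSO) was preincubated with enzyme and DTNB solution (3 mM, phosphate/Hepes 0.05 M/0.09 M, pH 7.5) for 10 min at 37°C. Acetylthiocholine iodide solution (15 mM) was then added for a further 10 min, and A415 was read. IC50 is the 50% activity inhibition point, from 3 independent experiments.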

[1] = Selectivity index, ratio of IC50 for electric eel AChE to IC50 for equine BuChE
How it was run: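 Ratio of Ellman-assay IC50 values, AChE IC50 divided by BuChE IC50. Electric eel AChE was diluted 1/100 with acetylthiocholine substrate. Equine BuChE was diluted 3/100 with butyrylthiocholine substrate. Both enzymes were preincubated with compound and DTNB for 10 min at 37°C, given 10 min with substrate, and read at 415 nm.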

Cholinesterase = Cholinesterase (Equus caballus, UniProt P81908); experiment: (§3) Inhibition of equine BuChE by Ellman's method
How it was run: (§4)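 Equine serum BuChE stock at 22 U/mL in 20 mM Tris HCl (pH 7.5), diluted 3/100 before use. Methanol dilutions of compound (≤1% DMSO) were preincubated 10 min at 37°C with enzyme and 3 mM DTNB solution (phosphate/Hepes buffer, pH 7.5). Butyrylthiocholine iodide solution (15 mM) was then added, with 10 min further incubation, and absorbance was read at 415 nm. IC50 (50% activity inhibited) was taken from 3 independent experiments.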

[2] = molecular target: Cholinesterase (Equus caballus) (UniProt P81908); experiment: Potency index, ratio of neostigmine IC50 to test compound IC50 for inhibition of equine BuChE
[3] = Antioxidant activity assessed as increase in total ferric ion reducing activity using FeCl3.H2O and TPTZ by measuring trolox equivalents at pH 3.6 measured at different time interval up to 150 mins by microplate reader based FRAP assay; format: functional; parameters: unit not given here; conditions: time min <=150
[4] = molecular target: Cholinesterase (Equus caballus) (UniProt P81908); experiment: Potency index, ratio of rivastigmine IC50 to test compound IC50 for inhibition of equine BuChE
[5] = Antioxidant activity assessed as trolox equivalent of AAPH-induced radical scavenging activity preincubated for 10 mins followed by AAPH addition and measured every minute for 35 mins by ORAC fluorescein assay; format: functional; conditions: time min <=35
[6] = Potency index, ratio of trolox to test compound for antioxidant activity assessed as trolox equivalent of AAPH scavenging activity by ORAC fluorescein assay; format: functional
How it was run: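 Compounds from 10 mM DMSO stocks and Trolox diluted in 75 mM phosphate buffer, pH 7.4. […] with 25 nM sodium fluorescein (solution concentration), then 0.15 M AAPH solution added. Fluorescence (ex 485, em 525 nm) […]. TE from comparing the slopes of Trolox and compound calibration curves; mean ± SD of 3 independent experiments.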

[7] = Potency index, ratio of test compound trolox equivalent to vanillin trolox equivalent for antioxidant activity assessed as ferric ion reducing activity by FRAP assay; format: functional
[8] = Antioxidant activity assessed as DPPH free radical scavenging activity after 1 hr by microplate reader based assay; format: functional
[9] = molecular target: Acetylcholinesterase (Electrophorus electricus) (UniProt O42275); experiment: as §1; how it was run: as §2
[10] = molecular target: Cholinesterase (Equus caballus) (UniProt P81908); experiment: as §3; how it was run: as §4

Chain of Cholinesterase (Equus caballus) (P81908 whole entry): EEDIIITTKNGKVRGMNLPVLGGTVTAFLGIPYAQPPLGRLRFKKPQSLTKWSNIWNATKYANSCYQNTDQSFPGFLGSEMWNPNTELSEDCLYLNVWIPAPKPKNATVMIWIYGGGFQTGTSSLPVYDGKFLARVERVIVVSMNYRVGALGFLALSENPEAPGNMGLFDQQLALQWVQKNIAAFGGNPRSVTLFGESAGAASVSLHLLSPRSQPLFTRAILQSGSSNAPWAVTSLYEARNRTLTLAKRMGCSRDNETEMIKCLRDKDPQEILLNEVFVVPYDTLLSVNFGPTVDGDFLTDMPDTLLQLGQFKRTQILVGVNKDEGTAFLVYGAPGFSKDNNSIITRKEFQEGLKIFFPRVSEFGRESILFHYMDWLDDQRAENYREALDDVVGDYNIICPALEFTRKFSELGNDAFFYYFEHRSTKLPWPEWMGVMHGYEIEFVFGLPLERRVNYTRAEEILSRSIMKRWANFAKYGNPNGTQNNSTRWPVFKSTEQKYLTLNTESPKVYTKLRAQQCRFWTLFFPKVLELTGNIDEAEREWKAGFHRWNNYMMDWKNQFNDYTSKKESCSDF
Chain of Cholinesterase (P81908 whole entry): as above
Chain of Acetylcholinesterase (O42275 whole entry): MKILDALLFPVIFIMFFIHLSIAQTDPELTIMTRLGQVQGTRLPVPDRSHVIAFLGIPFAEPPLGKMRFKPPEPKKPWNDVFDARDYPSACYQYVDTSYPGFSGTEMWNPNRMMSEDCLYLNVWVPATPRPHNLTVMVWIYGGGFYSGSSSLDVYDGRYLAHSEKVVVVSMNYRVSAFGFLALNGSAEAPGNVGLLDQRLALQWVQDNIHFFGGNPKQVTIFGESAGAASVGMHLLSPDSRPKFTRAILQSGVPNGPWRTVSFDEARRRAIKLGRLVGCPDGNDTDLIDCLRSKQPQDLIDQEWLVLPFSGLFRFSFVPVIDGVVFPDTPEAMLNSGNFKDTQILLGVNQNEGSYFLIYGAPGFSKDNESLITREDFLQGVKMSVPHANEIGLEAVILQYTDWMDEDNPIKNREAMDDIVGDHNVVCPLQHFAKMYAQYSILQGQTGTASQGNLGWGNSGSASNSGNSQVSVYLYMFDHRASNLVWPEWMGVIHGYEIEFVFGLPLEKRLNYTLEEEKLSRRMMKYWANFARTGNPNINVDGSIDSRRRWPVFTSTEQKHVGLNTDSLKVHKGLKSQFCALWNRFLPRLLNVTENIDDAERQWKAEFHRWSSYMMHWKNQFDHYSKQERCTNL
Chain of Acetylcholinesterase (Electrophorus electricus) (O42275 24-633 limits assumed): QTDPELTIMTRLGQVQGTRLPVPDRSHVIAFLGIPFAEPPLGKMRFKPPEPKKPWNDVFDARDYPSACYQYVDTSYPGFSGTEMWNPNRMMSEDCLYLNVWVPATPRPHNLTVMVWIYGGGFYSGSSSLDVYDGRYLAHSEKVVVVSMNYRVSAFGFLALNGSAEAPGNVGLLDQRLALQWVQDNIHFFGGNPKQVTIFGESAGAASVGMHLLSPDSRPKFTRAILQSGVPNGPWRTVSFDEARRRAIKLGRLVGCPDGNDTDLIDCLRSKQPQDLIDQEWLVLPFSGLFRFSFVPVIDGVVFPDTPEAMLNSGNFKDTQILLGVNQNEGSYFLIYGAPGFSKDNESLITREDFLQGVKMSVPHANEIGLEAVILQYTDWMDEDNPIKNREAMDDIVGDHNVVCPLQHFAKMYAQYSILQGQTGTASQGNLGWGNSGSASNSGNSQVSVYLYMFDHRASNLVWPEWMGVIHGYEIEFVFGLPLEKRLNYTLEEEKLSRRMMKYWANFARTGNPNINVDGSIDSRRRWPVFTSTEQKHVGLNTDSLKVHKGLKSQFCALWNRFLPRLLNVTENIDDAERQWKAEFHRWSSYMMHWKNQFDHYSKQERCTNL

## CN(C)C(=O)Oc1cccc([N+](C)(C)C)c1 [NEOSTIGMINE]
Acetylcholinesterase
  IC50: 7.5 µM
[1]
  Ratio IC50: 2.56
Cholinesterase
  IC50: 2.93 µM

## COc1cc(CN(CCCN2C(=O)c3cccc4cccc(c34)C2=O)Cc2ccc(O)c(OC)c2)ccc1O
[2]
  Ratio IC50: 10
[3]
  Activity: 0.49
[4]
  Ratio IC50: 3
[5]
  Activity: 9.43
Acetylcholinesterase
  IC50: 14.3 µM
[6]
  Ratio: 10
[7]
  Ratio: 25
[1]
  Ratio IC50: 53.1
Cholinesterase
  IC50: 0.27 µM
[8]
  IC50: 16.7 µM

## COc1cc(CNCCCCCCN2C(=O)c3ccccc3C2=O)ccc1O
[3]
  Activity: 0.23
[5]
  Activity: 13.2
Acetylcholinesterase
  IC50: 4.67 µM
[1]
  Ratio IC50: 12.6
Cholinesterase
  IC50: 0.37 µM
[8]
  IC50: 82.3 µM

## COc1cc(C=O)ccc1O [VANILLIN]
[3]
  Activity: 0.02
[5]
  Activity: 2.2
[9]
  inhibition: inactive
[10]
  inhibition: inactive
[8]
  IC50: 7920 µM

## COc1cc(CNCCCCN2C(=O)c3cccc4cccc(c34)C2=O)ccc1O
[3]
  Activity: 0.26
[5]
  Activity: 8.1
Acetylcholinesterase
  IC50: 13.7 µM
[1]
  Ratio IC50: 15.2
Cholinesterase
  IC50: 0.9 µM
[8]
  IC50: 62 µM

## COc1cc(CNCCCCCCCN2C(=O)c3cccc4cccc(c34)C2=O)ccc1O
[3]
  Activity: 0.34
[5]
  Activity: 6.7
Acetylcholinesterase
  IC50: 3.33 µM
[1]
  Ratio IC50: 2.22
Cholinesterase
  IC50: 1.5 µM
[8]
  IC50: 70 µM

## COc1cc(CNCCCNC(=O)c2ccccc2CO)ccc1O
[3]
  Activity: 0.96
[8]
  IC50: 113 µM
